Source: PubChem BioAssay
MLL AF4-AF9 inh – inhibitors of AF4 peptide binding to AF9, primary screen, biochemical, AlphaScreen, biotin-AF4 peptide, FLAG-AF9, single point. AID 651704, 2012. 350,000 tested, 0.47% active. inhibition, % at 10 µM;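 active = every replicate reaching a set inhibition limit, whatever the replicate mean, cut at about 25% in these data; inconclusive = mean inhibition reaches that limit but some replicates miss it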;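 note: 0% = plate neutral control median and 100% = total signal loss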
miR-122 sensor – miR-122 Renilla sensor signal increase in Huh7, primary screen, miR-122 inhibitor project, cell-based, single point, plate reader | activation (reporter increase), % at 12.5 µM | Huh7 miR-122 Renilla luciferase sensor, 48 h; neutral wells = 0, positive control = 100 | 340,000 tested, 0.3% active | AID 602342, 2012;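 active = mean replicate activation score at least 90 and every replicate individually at or above 90; inconclusive = only one of the two criteria met; inactive = neither criterion met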;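 note: higher luciferase means less miR-122 activity so hits act as miR-122 inhibitors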
Rtt109 Vps75 – inhibitors of C. albicans Rtt109/Vps75 HAT, primary screen, biochemical, ThioGlo CoA-SH fluorescence, plate reader | Histone acetyltransferase RTT109 (Candida albicans (strain SC5314 / ATCC MYA-2876)), … | purified Rtt109/Vps75, 4 h | inhibition, % at 34.9 µM | 330,000 tested, 0.16% active | AID 540336, 2011;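 active = inhibition of at least 50% in every replicate; inconclusive = best replicate reaches 50% inhibition but some replicates fall short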
ERAP1 HTS inh – human ERAP1 aminopeptidase inhibitors, primary screen, biochemical, single point, plate reader; recombinant ERAP1, Leu-AMC fluorescence, 60 min; inhibition, % at 10.7 µM; Endoplasmic reticulum aminopeptidase 1 (Homo sapiens), Q9NZ08; 340,000 tested, 0.15% active; AID 652197, 2013;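 active = mean replicate inhibition of at least 30%, or all replicates individually reaching that 30% level; inactive = mean below 30% and not every replicate reaching it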;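 note: 0% = neutral control wells and 100% = L-leucinethiol positive control wells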
Target sequence (Q9NZ08 whole entry, looked up): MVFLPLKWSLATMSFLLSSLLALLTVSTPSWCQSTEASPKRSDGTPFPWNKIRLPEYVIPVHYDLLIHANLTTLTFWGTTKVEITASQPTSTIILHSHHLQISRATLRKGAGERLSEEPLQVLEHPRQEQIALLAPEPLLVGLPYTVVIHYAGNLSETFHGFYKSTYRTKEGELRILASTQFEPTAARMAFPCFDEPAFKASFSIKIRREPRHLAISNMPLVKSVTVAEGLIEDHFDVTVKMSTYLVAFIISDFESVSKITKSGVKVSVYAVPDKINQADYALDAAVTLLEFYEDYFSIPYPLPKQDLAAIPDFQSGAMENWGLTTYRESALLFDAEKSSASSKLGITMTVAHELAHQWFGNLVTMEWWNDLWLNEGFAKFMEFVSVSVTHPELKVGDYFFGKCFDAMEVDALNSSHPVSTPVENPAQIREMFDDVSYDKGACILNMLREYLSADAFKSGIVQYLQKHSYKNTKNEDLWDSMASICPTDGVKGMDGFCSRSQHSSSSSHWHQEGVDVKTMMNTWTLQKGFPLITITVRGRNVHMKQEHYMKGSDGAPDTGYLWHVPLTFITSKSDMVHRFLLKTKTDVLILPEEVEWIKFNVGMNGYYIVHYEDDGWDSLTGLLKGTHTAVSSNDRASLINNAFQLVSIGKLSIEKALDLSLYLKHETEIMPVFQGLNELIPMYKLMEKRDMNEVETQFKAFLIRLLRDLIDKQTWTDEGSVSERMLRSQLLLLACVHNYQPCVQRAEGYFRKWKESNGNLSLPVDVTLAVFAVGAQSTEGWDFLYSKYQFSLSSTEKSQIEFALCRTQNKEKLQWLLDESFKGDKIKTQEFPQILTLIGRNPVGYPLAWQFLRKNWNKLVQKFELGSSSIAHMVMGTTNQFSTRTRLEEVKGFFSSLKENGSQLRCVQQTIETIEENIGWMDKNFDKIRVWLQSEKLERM
S100A4 inh HTS – inhibitors of S100A4-myosin IIA peptide binding, primary screen, biochemical, fluorescence polarization, TAMRA-MyoIIA peptide. Protein S100-A4 (Homo sapiens), P26447. inhibition, % at 10.7 µM. 360,000 tested, 0.14% active. AID 652163, 2013;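 active = mean inhibition of at least 70% across replicates, with every replicate also reaching that level; inconclusive = mean inhibition reaches 70% but some replicates fall short; inactive = mean inhibition below 70%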
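Test system: S100A4 monomer protein; Medium: HEPES pH 7.2 with CaCl2, KCl, NaCl, DTT, Triton; Probe or stimulus: TAMRA-labelled myosin IIA heavy-chain peptide probe, 5 nM; Doses: one dose per compound; Times: polarization read 5 min after assay mix addition, stable 5–60 min; Benchmarks: neutral control DMSO, positive control TFP.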
AlphaScreen intf – AlphaScreen signal interference counter-screen, dose response, artefact control, biochemical, cherry-picked samples, luminescence | shares compounds with MLL AF4-AF9 inh | AC50, µM (titrated, usually from 12 µM), inactives show at the highest dose activity change, negative = inhibition | 530 tested, 45% active; cut-off not given, nearly all actives have AC50 up to about 14 µM
* = called active by the depositor; u = inconclusive; x = no result shown; + = active, no number; ! = not active in a repeat; [ ] = remark or other dose. Most compounds without a hit are left out; they make up all but 0.86% or so of the library.

SMILES	MLL AF4-AF9 inh	miR-122 sensor	Rtt109 Vps75	ERAP1 HTS inh	S100A4 inh HTS	AlphaScreen intf
CC(=O)c1cccc2c(O)c(C3=Nc4ccccc4C3=O)[nH]c12	40*	0	24	x	-12	3.5µM*
CN(C)c1ccc(C(CNC(=O)c2ccccc2)c2c[nH]c3ccccc23)cc1 (stereo unspecified)	29*	x	1	-2	-5	-27%
CC1=NN(c2ccccc2)C(=O)/C1=C/C=C/c1ccc(N(C)C)cc1	67*	x	1	10	6	-41%
C[C@@H]1CCCCO[C@H](CN(C)S(=O)(=O)c2ccc(F)cc2)[C@@H](C)CN([C@H](C)CO)C(=O)c2cc(NS(=O)(=O)c3ccccc3)ccc2O1	-1	-1[16.7 µM]	x	4	1	x
CC(C)C1CC(CCNCc2ccc(N(C)C)cc2)(c2ccccc2)CCO1 (stereo unspecified)	39*	12	2	-2	-1	8.6µM*
CC(C)NC(=O)Nc1ccc2c(c1)C(=O)N([C@H](C)CO)C[C@@H](C)[C@@H](CN(C)S(=O)(=O)c1ccc(Cl)cc1)OCCCC[C@@H](C)O2	6	-1[16.7 µM]	x	3	4	x
O=[N+]([O-])c1cc(/C=N/Nc2nc3ccccc3[nH]2)c(O)cc1O	41*	x	x	1	3	1.6µM*
COc1ccc(NC(=O)Nc2ccc3c(c2)[C@H]2C[C@H](CC(=O)NCc4ccncc4)O[C@@H](CO)[C@H]2O3)cc1	1	-1[16.7 µM]	x	-4	-50	x
CO[C@@H]1CN(C)C(=O)c2ccc(NC(=O)Nc3ccc(C(F)(F)F)cc3)cc2OC[C@@H](C)NC[C@@H]1C	8	x	x	0	-12	x
Cc1ccc2c(c1)c1c(n2CC(O)CN2CCCCCC2)CCCC1 (stereo unspecified)	35*	x	-9	5	-1	-7%
CCCC#Cc1ccc2c(c1)O[C@H](CN(C)C(=O)CN(C)C)[C@H](C)CN([C@@H](C)CO)S2(=O)=O	x	-18[16.7 µM]	x	x	x	x
C/C=C/c1ccc([C@H]2[C@@H](CO)N(C(=O)NC(C)C)[C@H]2CNC(C)=O)cc1	x	x	x	1	4	x
CC(=O)c1cccc(NC(=O)c2cc(Cl)sc2Cl)c1	-7	x	5	1	0	x
COC1=C(Nc2ccccc2OC)C(=O)c2ccccc2C1=O	50*	-6	6	6	-7	7.9µM*
Cc1ccc(C)c(NS(=O)(=O)c2cc(C(=O)NCc3ccccn3)ccc2Cl)c1	x	75	5	x	x	x
Cc1ccc2c(c1)C1CN(C)CCC1N2Sc1ccccc1[N+](=O)[O-] (stereo unspecified)	35*	4	10	7	-2	9.3µM*
CC1C/C(=C/c2cccs2)C(=O)/C(=C/c2cccs2)C1 (stereo unspecified)	u	x	-9	-1	6	-20%
COc1ccc2c3c(n(C)c2c1)[C@H](CO)N(C(=O)C1CCOCC1)CC31CCN(Cc2cccc(F)c2)CC1	-2	x	x	0	2	x
NC(=NCCCCCCN=C(N)/N=C(\N)Nc1ccc(Cl)cc1)/N=C(\N)Nc1ccc(Cl)cc1	53*!	-7	u	-2	-5	-9%
COc1ccc(NS(=O)(=O)c2ccc(C)c(C(=O)N3CCN(Cc4cc(OC)ccc4OC)CC3)c2)cc1	35*	-7	4	1	-2	-16%
O=C(NC1CCCCC1)C(c1cccs1)N(CCCN1CCOCC1)C(=O)c1ccc(-c2ccccc2)[nH]1 (stereo unspecified)	31*	2	3	2	-8	-17%
Cc1[nH]c2ccccc2c1C(C#N)(C#N)C1C(=O)c2ccccc2C1=O	65*	6	3	2	2	2µM*
CCN1/C(=C/C(C)=C/c2sc3ccccc3[n+]2CC)Sc2ccccc21	66*	-27	134*	-3	+	6.3µM*
CCCCCOC(=O)Cn1c(=O)oc2ccccc21	0	-3	10	6	8	x
COC(=O)[C@H]1[C@H](CO)[C@H]2Cn3c(ccc(C4=CCCCC4)c3=O)[C@H]2N1CCC(F)(F)F	0	x	x	1	-35	x
SMILES	MLL AF4-AF9 inh	miR-122 sensor	Rtt109 Vps75	ERAP1 HTS inh	S100A4 inh HTS	AlphaScreen intf
COCC(=O)N1CC2(CCN(S(C)(=O)=O)CC2)c2c(n(C)c3cc(OC)ccc23)[C@H]1CO	2	x	x	5	5	x
CCOc1ccc(NCc2cccn2-c2nnc(N3CCC(C(=O)NCCCN4CCCCC4C)CC3)s2)cc1 (stereo unspecified)	47*	5	-12	-8	22	14µM*
CN(C)CC#Cc1ccc([C@H]2[C@H]3CN(CC4CC4)CCCCN3[C@H]2CO)cc1	19	-5[16.7 µM]	x	3	8	x
c1ccc2c(c1)nc(Nc1ccc(N3CCCCC3)cc1)c1nncn12	36*	-2	7	-3	-6	-16%
CO[C@@H]1CN(C)C(=O)c2ccc(NC(=O)c3cnccn3)cc2OC[C@@H](C)NC[C@H]1C	-4	x	x	-4	10	x
CC(=O)/C(=N/Nc1ccccc1Cl)Sc1nnc(C(O)c2ccccc2)n1-c1ccccc1 (stereo unspecified)	x	6	-3	x	x	x
CCN(CC)c1ccc(N=C2C(=O)Nc3ccccc32)cc1	57*	0	-4	2	-16	12µM*
CN(CCc1ccccc1)C(=O)c1ccc(NC(=O)Cc2ccc(NC(=O)C3CCN(C(=O)C4CCCCC4)CC3)cc2)cc1	27*	-7	-11	-1	16	2%
COc1ccc(CN(C)C[C@H]2OCCCC[C@H](C)Oc3ccc(NC(=O)Nc4ccc5c(c4)OCO5)cc3C(=O)N([C@@H](C)CO)C[C@H]2C)cc1	4	4[16.7 µM]	x	-3	-1	x
COc1ccc(NC(=O)Nc2cccc3c2O[C@@H](CN(C)Cc2ccc(Cl)c(Cl)c2)[C@H](C)CN([C@@H](C)CO)C3=O)cc1	x	21[16.7 µM]	x	x	x	x
CC(C)(c1ccccc1)c1ccc(OCC(O)CNC2CCN(Cc3ccccc3)CC2)cc1 (stereo unspecified)	31*	x	u	6	10	-29%
CC(C)Nc1ccc(Nc2ccnc3cc4ccccc4cc23)cc1	84*	x	0	-3	0	3µM*
CCCC(=O)NC(c1ccc(OC)cc1)c1ccc2cccnc2c1O (stereo unspecified)	29*	x	8	1	-3	2.6µM*
CC1CCN(S(=O)(=O)c2cc([N+](=O)[O-])ccc2Cl)CC1	12	x	x	-4	3	x
Oc1ccc(O)c(C=NNC(=S)NC2CC3CC2C2C=CCC32)c1 (stereo unspecified)	35*	5	x	-2	-1	12µM*
O=C1c2ccccc2NC(c2cccc([N+](=O)[O-])c2)N1O (stereo unspecified)	28*	-6	6	-4	0	11µM*
C[C@@H]1CN([C@@H](C)CO)C(=O)c2cc(-c3cccc(F)c3)cnc2O[C@H]1CN(C)Cc1cccnc1	0	-3[16.7 µM]	x	-3	7	x
